The results in this text go back to ChEMBL document CHEMBL1150627, “Diterpenes from the roots of Euphorbia kansui and their in vitro effects on the cell division of Xenopus” (2002).

Calls of active or inactive are those of the source. No cut-off for these calls is given here.

The species named for one assay is Xenopus laevis. The assay can be described thus: Induction of cleavage arrest in embryonic cells of Xenopus laevis stage 8 blastulae after 20 hrs by animal cap assay. It counts as functional, cell-based. The method, boiled down: (§1)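 Single inner-surface cells taken from animal caps of X. laevis stage 8 blastulae, freed in Ca/Mg-free medium (50 mM phosphate, 35 mM NaCl, 1 mM KCl, pH 7.0). Two or three cells per well in NAM/2 with 2 mg/mL γ-globulin, non-nutritive. Test concentrations 0.1, 0.5, 2, 10, 50 and 200 µg/mL. Cultured 20 h at 25 °C. Read-out: percentage of cells with cleavage arrest.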
Turning to `C=C1[C@H](OC(=O)c2ccccc2)[C@H]2[C@@H](OC(C)=O)[C@](C)(O)[C@H](OC(C)=O)[C@]2(O)C(=O)[C@@H](C)[C@H]2O[C@@H]2C(C)(C)C(=O)[C@H](O)[C@H]1OC(=O)c1ccccc1`, the result was inactive.

Take `C=C1[C@H](OC(C)=O)[C@@H](OC(=O)c2ccccc2)[C@@H](OC(C)=O)C(C)(C)[C@H]2O[C@](O)([C@H](C)C2=O)[C@@]2(OC(C)=O)C[C@H](C)[C@H](OC(C)=O)[C@@H]2[C@H]1OC(C)=O`: the result was inactive.

System in a further assay: not listed separately
Put plainly: Induction of cleavage arrest in embryonic cells of Xenopus laevis stage 8 blastulae at 0.5 ug/mL after 20 hrs by animal cap assay. It counts as functional. The method, boiled down:
as §1
In the case of `CCCCC/C=C/C=C/C(=O)OCC1=C[C@@H]2C(=O)[C@]3(C=C(C)[C@H](O)[C@@]3(O)[C@@H]1O)[C@H](C)C[C@@H]1[C@H]2C1(C)C`, the Activity is listed as >75%.

On to `CCCCC/C=C/C=C/C(=O)O[C@@H]1C(CO)=C[C@@H]2C(=O)[C@]3(C=C(C)[C@H](O)[C@@]13O)[C@H](C)C[C@@H]1[C@H]2C1(C)C`, for which the Activity is >75%.

In the case of `CCCCC/C=C/C=C/C(=O)O[C@H]1C(C)=C[C@]23C(=O)[C@@H](C=C(COC(C)=O)[C@@H](O)[C@]12O)[C@H]1[C@@H](C[C@H]3C)C1(C)C`, the Activity was >75%.

`CCCCC/C=C\C=C\C(=O)O[C@H]1C(C)=C[C@]23C(=O)[C@@H](C=C(COC(C)=O)[C@@H](O)[C@]12O)[C@H]1[C@@H](C[C@H]3C)C1(C)C`: the Activity is recorded as >75%.

With `CCCCCCCCCC(=O)OCC1=C[C@@H]2C(=O)[C@]3(C=C(C)[C@H](O)[C@@]3(O)[C@@H]1O)[C@H](C)C[C@@H]1[C@H]2C1(C)C`, the Activity is reported as >75%.

On to `CCCCC/C=C\C=C\C(=O)OCC1=C[C@@H]2C(=O)[C@]3(C=C(C)[C@H](O)[C@@]3(O)[C@@H]1O)[C@H](C)C[C@@H]1[C@H]2C1(C)C`, for which the Activity is >75%.

As for `CCCCC/C=C\C=C\C(=O)O[C@H]1C(C)=C[C@]23C(=O)[C@@H](C=C(CO)[C@@H](O)[C@]12O)[C@H]1[C@@H](C[C@H]3C)C1(C)C`, the Activity is recorded as >75%.

For the molecule `CCCCC/C=C/C=C/C(=O)O[C@H]1C(C)=C[C@]23C(=O)[C@@H](C=C(CO)[C@@H](O)[C@]12O)[C@H]1[C@@H](C[C@H]3C)C1(C)C`, the Activity is >75%.

In the case of `CCCCC/C=C\C=C\C(=O)O[C@H]1C(C)=C[C@]23C(=O)[C@@H](C=C(CO)[C@@H](OC(C)=O)[C@]12O)[C@H]1[C@@H](C[C@H]3C)C1(C)C`, the Activity is >75%.
